Data: ChEMBL document CHEMBL1135421, “2-(Anilinomethyl)imidazolines as alpha1 adrenergic receptor agonists: the discovery of alpha1a subtype selective 2'-alkylsulfonyl-substituted analogues” (J Med Chem, 2002)
pEC50, pKi: −log10 of the molar value. “And” between values parts separate entries of the source, which are not always exact repeats. Equal entries are not always repeated.

Tests used:
[1] = target: T1, Alpha-1B adrenergic receptor (Homo sapiens, UniProt P35368); experiment: Agonist potency at Alpha-1B adrenergic receptor expressed in rat-1 fibroblasts; format: functional
T1 sequence (P35368 whole entry): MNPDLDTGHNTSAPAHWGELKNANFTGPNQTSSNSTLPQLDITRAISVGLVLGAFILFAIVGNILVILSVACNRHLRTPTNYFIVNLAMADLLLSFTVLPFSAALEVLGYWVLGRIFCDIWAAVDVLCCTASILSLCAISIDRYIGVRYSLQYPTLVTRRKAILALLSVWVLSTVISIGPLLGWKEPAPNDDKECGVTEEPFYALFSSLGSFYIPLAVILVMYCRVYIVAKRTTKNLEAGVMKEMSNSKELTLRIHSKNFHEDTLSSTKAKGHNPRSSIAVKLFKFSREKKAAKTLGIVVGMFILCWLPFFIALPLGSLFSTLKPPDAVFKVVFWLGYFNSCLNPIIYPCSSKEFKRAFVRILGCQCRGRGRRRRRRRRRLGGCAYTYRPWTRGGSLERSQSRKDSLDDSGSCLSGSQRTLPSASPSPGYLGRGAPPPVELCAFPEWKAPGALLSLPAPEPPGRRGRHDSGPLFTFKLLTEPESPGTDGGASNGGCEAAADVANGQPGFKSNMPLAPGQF

[2] = target: T2, Alpha-2A adrenergic receptor (Homo sapiens, UniProt P08913); experiment: Affinity to human Alpha-2A adrenergic receptor determined by radioligand binding techniques from chinese hamster ovary (CHO) cells; format: cell-based
T2 sequence (P08913 whole entry): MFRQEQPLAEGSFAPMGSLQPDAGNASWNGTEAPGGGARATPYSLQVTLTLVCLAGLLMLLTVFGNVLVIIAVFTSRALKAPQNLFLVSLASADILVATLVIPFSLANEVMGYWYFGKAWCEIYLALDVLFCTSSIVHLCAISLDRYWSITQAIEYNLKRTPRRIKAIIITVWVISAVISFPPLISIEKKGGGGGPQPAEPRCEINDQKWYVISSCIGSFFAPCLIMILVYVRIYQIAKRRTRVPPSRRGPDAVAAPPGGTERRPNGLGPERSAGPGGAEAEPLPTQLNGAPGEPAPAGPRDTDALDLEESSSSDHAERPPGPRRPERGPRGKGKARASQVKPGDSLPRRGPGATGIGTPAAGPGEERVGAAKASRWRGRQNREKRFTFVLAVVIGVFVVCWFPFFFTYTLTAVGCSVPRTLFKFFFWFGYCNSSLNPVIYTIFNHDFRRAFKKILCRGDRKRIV

[3] = target: T3, Alpha-2A adrenergic receptor (Homo sapiens) (UniProt P08913); experiment: Efficacy as percentage of the maximal effect observed for nonselective agonist UK-14304 in CHO cells expressing human Alpha-2A adrenergic receptor; format: functional, cell-based
T3 sequence (whole entry): T2 sequence (P08913 whole entry)

[4] = target: T4, Alpha-1A adrenergic receptor (Homo sapiens, UniProt P35348); experiment: Agonist potency at Alpha-1 adrenergic receptor assayed in rat-1 fibroblasts expressing human Alpha-1 adrenergic receptor; format: functional
T4 sequence (P35348 whole entry): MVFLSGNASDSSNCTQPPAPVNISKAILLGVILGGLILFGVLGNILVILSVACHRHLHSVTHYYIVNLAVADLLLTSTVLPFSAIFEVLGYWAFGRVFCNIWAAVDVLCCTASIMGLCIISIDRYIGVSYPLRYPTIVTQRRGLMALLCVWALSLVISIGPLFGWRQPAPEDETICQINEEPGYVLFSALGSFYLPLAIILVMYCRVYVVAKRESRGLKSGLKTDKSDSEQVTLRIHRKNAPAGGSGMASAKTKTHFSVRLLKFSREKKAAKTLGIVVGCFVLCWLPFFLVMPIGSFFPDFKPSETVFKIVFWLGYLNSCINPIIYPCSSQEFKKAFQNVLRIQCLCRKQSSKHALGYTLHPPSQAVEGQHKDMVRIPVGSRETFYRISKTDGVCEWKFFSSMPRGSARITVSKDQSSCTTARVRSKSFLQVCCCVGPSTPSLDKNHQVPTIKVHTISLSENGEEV
Method in brief: (§1)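 Rat-1 fibroblasts expressing human α1a/α1b/α1d, grown in DMEM with 10% heat-inactivated FBS and 0.6 mg/mL G418, plated 6000 cells/well and cultured 48 h at 37 °C. Loaded 2 h at 37 °C with Calcium Green (4 μM), 0.2% pluronic acid and 2.5 mM probenecid in HEPES buffer pH 7.4. FLIPR read at room temperature: 10 s baseline, then 50 s after compound. 11-point curves as % of 40 μM phenylephrine response, top concentration typically 5 μM.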

[5] = target: T2, Alpha-2A adrenergic receptor; experiment: Agonist potency at Alpha-2A adrenergic receptor expressed in CHO cells; format: functional, cell-based
[6] = target: T5, Alpha-2C adrenergic receptor (Homo sapiens, UniProt P18825); experiment: Agonist potency at Alpha-2C adrenergic receptor expressed in CHO cells; format: functional, cell-based
T5 sequence (P18825 whole entry): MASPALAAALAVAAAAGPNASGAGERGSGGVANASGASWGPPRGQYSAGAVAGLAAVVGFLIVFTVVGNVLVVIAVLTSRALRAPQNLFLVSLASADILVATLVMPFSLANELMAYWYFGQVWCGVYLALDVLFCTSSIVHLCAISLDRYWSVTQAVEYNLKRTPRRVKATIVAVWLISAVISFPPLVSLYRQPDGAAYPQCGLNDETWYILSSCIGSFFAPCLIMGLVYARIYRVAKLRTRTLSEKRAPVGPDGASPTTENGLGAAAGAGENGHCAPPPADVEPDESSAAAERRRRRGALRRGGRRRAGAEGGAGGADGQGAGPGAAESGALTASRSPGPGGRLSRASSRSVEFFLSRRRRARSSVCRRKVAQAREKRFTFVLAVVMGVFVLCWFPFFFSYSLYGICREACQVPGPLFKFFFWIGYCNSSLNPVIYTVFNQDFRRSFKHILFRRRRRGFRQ

[7] = target: T6, Alpha-1A adrenergic receptor (Homo sapiens) (UniProt P35348); experiment: Efficacy as % of the maximal effect observed for nonselective agonist phenylephrine in rat-1 fibroblasts expressing human Alpha-1 adrenergic receptor; format: functional; method in brief: as §1
T6 sequence (whole entry): T4 sequence (P35348 whole entry)

[8] = target: T2, Alpha-2A adrenergic receptor; experiment: Agonist potency at Alpha-2A stably expressed in CHO cells.; format: functional, cell-based
[9] = target: T7, Alpha-1B adrenergic receptor (Homo sapiens) (UniProt P35368); experiment: Efficacy as % of the maximal effect observed for nonselective agonist phenylephrine in rat-1 fibroblasts expressing human Alpha-1B adrenergic receptor; format: functional; method in brief: as §1
T7 sequence (whole entry): T1 sequence (P35368 whole entry)

Row | pEC50 [8] | SMILES | pEC50 [1] | pKi [2] | Max [3] [%] | pEC50 [4] | pEC50 [5] | pEC50 [6] | Max [7] [%] | Max [9] [%]
1 |  | CS(=O)(=O)c1c(F)cccc1NCC1=NCCN1 | < 4.00 | < 5.10 | 64 | 7.62 | < 5.00 | 6.30 |  | 
2 |  | CC(C)S(=O)(=O)c1ccccc1NCC1=NCCN1 | < 5.00 | 5.53 |  | 5.71 | < 5.00 | < 5.00 | 70 | 
3 | < 5.00 | CS(=O)(=O)c1ccc(C(F)(F)F)cc1NCC1=NCCN1 | < 4.00 | < 5.10 | 33 | 5.96 |  |  | 95 | 
4 | < 5.00 | Cc1ccc(S(C)(=O)=O)c(NCC2=NCCN2)c1 | 6.85 | 5.41 | 24 | 8.71 |  |  | 98 | 91
5 | < 5.00 | CS(=O)(=O)c1cccc(F)c1NCC1=NCCN1 | < 4.00 | 6.06 | 38 | 7.38 |  |  | 106 | 
6 |  | C[S+]([O-])c1ccccc1NCC1=NCCN1 (stereo not drawn) | < 4.00 | 6.01 | 21 |  | < 5.00 | < 5.00 | 91 | 
7 |  | CCCS(=O)(=O)c1ccccc1NCC1=NCCN1 |  |  | 23 |  |  |  | 115 | 
8 | < 5.00 | CS(=O)(=O)c1ccccc1NCC1=NCCN1 | < 4.00 | 5.25 | 11 |  |  |  | 103 | 
9 |  | CSc1ccccc1NCC1=NCCN1 |  | 7.32 | 76 |  |  | 8.25 |  | 
10 | 6.50 | CSc1cc(F)ccc1NCC1=NCCN1 | 8.22 | 7.23 | 47 | 8.11 |  |  | 93 | 78
11 |  | CCSc1ccccc1NCC1=NCCN1 | 7.86 | 7.09 | 67 | 8.47 | 6.60 |  | 109 | 82
12 | < 5.00 | CS(=O)(=O)c1ccc(F)cc1NCC1=NCCN1 | < 4.00 | 5.35 | 18 | 7.78 |  |  | 96 | 
13 | 7.60 | CSc1ccc(F)cc1NCC1=NCCN1 | 8.73 | 7.74 | 96 | 8.64 |  |  | 90 | 92
14 | 6.35 and 6.70 | COc1ccc(SC)c(NCC2=NCCN2)c1 | 8.44 | 6.66 | 52 | 8.80 |  |  | 101 | 92
15 |  | CSc1c(F)cccc1NCC1=NCCN1 | 7.07 | 6.78 | 102 | 8.11 | 7.00 | 7.80 | 91 | 48
16 |  | CC(C)Sc1ccccc1NCC1=NCCN1 | 7.21 | 7.09 | 64 | 8.30 | 6.38 | 7.55 | 115 | 29
17 |  | CS(=O)(=O)c1cc(F)ccc1NCC1=NCCN1 | < 4.00 | 6.40 | 19 |  | < 5.00 | < 5.00 | 61 | 
18 |  | CCS(=O)(=O)c1ccccc1NCC1=NCCN1 | < 4.00 | 5.88 | 10 | 6.62 | < 5.00 | 5.30 | 115 | 

Row | SMILES | pEC50 [8] | pEC50 [1] | pKi [2] | Max [3] [%] | pEC50 [4] | pEC50 [5] | pEC50 [6] | Max [7] [%] | Max [9] [%]
19 | CS(=O)(=O)c1cc(Cl)ccc1NCC1=NCCN1 | < 5.00 |  | 5.30 | 38 | 6.29 |  |  | 41 | 
20 | CSc1ccc(Cl)cc1NCC1=NCCN1 | 8.20 | 9.30 | 7.38 | 93 | 9.36 |  |  | 82 | 103
21 | CSc1ccc(C(F)(F)F)cc1NCC1=NCCN1 | < 5.00 | 8.22 | 6.70 | 40 | 7.98 |  |  | 111 | 114
22 | CSc1ccc(C)cc1NCC1=NCCN1 | 7.60 | 9.38 | 7.20 | 87 | 9.96 |  |  | 101 | 96
23 | CS(=O)(=O)c1ccc(Cl)cc1NCC1=NCCN1 | < 5.00 | 7.21 | < 5.10 | 42 | 8.55 |  |  | 91 | 103
